Results taken from ChEMBL document CHEMBL3244270, “Nitrosoureidonucleosides” (1979).

Tests used:
Type in all cases: functional
[1] = Cytotoxicity against human Hep2 cells; settings: HEp-2, read-out: ED50 (the source's name)
Method in brief: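 H.Ep-2 cultures; ED50 taken as the concentration that holds growth of treated cells to 50% of untreated controls.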

[2] = test system: L1210; experiment: In-vivo antitumor activity against mouse L1210 cells at 200 mg/kg
Method in brief: (§1)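 Leukemia L1210 in vivo; compound given as a single dose on day 1 only, with dose in mg/kg. Read-out is life span of treated versus control animals, expressed as T/C %.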

[3] = test system: L1210; experiment: Cytotoxicity against mouse L1210 cells; settings: read-out: ED50 (the source's name)
[4] = test system: L1210; experiment: In-vivo antitumor activity against mouse L1210 cells at 25 mg/kg; method in brief: as §1
[5] = test system: L1210; experiment: In-vivo antitumor activity against mouse L1210 cells at 100 mg/kg; method in brief: as §1

With `CN(N=O)C(=O)NC[C@H]1O[C@@H](n2ccc(N)nc2=O)[C@H](O)[C@@H]1O` the EC50 [1] was greater than 50 µM.

Compound `CNC(=O)NC[C@H]1O[C@@H](n2cnc3c(N)ncnc32)[C@H](O)[C@@H]1O` has a T/C [2] of 98% and an EC50 [1] greater than 60 µM.

`CNC(=O)N[C@H]1[C@@H](O)[C@H](n2ccc(N)nc2=O)O[C@@H]1CO` showed an EC50 [1] greater than 60 µM.

`CNC(=O)N[C@H]1[C@@H](O)[C@H](n2cnc3c(N)nc(Cl)nc32)O[C@@H]1CO` gave an EC50 [1] greater than 50 µM.

`Cc1cn([C@H]2C[C@H](NC(=O)N(C)N=O)[C@@H](CO)O2)c(=O)[nH]c1=O` gave an EC50 [3] of 1 µM.

In the case of `CN(N=O)C(=O)NC[C@H]1O[C@@H](n2cnc3c(N)ncnc32)[C@H](O)[C@@H]1O`, the T/C [2] is reported as 106% and the EC50 [1] is reported as 40 µM.

With `CN(N=O)C(=O)N[C@H]1[C@@H](O)[C@H](n2ccc(N)nc2=O)O[C@@H]1CO` the EC50 [1] was greater than 50 µM and the T/C [4] was 110%.

`CNC(=O)N[C@H]1[C@@H](O)[C@H](n2cnc3c(N)ncnc32)O[C@@H]1CO` gave an EC50 [1] greater than 60 µM.

`CN(N=O)C(=O)N[C@H]1[C@@H](O)[C@H](n2ccc(=O)[nH]c2=O)O[C@@H]1CO` gave an EC50 [1] greater than 60 µM and a T/C [5] of 122%.

In the case of `CN(N=O)C(=O)N[C@H]1[C@@H](O)[C@H](n2cnc3c(N)ncnc32)O[C@@H]1CO`, the EC50 [1] is reported as greater than 60 µM and the T/C [5] is reported as 123%.

Work on `CN(N=O)C(=O)N[C@H]1[C@@H](O)[C@H](n2cnc3c(N)nc(Cl)nc32)O[C@@H]1CO` yielded an EC50 [1] greater than 50 µM.

`CN(N=O)C(=O)NC[C@H]1O[C@@H](n2ccc(=O)[nH]c2=O)[C@H](O)[C@@H]1O` showed an EC50 [1] greater than 50 µM.
